Compound activity: PubChem, Broad Institute
C2C12 statin: suppression of simvastatin myotoxicity; hit rate 0.78% among 330,000; C2C12 myotubes + simvastatin, ATP luminescence, 48 h; scaled: DMSO 0, geranylgeraniol control 100; rescue of ATP level, % at 7.49 µM;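 active = mean ATP rescue above about 67%, or every replicate alone reaching that limit, limit read from the data, passing the limit was not always enough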;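 also: myotubes were challenged with 10 µM simvastatin during compound exposure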
Cneo AK release: causes C. neoformans cell lysis. adenylate kinase release luminescence, 4 h; normalised: neutral wells 0, clomiphene wells 100. lysis activity, % at 15 µM. hit rate 0.2% among 360,000. AID 651654;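 active = mean lysis activity across replicates of at least 80%, whatever share of replicates individually reach that level; inactive = mean lysis activity below 80%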
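Test system: log-phase Cryptococcus neoformans yeast cells. Input: 5 × 10^6 yeast cells/mL. Medium: fresh YPD growth medium. Doses: single dose. Incubation: static 4 h at 37 °C with compound, 1 h detection. Measured by: luminescent adenylate kinase detection reagent. Read-out: signal increase indicating cell lysis. Benchmarks: Clomiphene.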
XiGFP reactiv: X-chromosome reactivation activator; XiGFP mouse fibroblasts, % GFP-positive cells imaging, 3 d; cells co-treated with 5-aza-dC sensitizer; scaled so ellipticine positive control = 100%; activation, % at 7.58 µM; hit rate 0.055% among 360,000; AID 743238;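 active = mean normalized replicate activation at least 10% and every replicate at or above 10%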;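 also: 0% = median of on-plate neutral control wells and 100% = ellipticine 6 µM median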
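System: 68-5-11 XiGFP fibroblast line; Timing: 3 days compound exposure; Compound dosing: one concentration, pinned; Benchmarks: positive control ellipticine, 6 µM final; Buffer or medium: DMEM containing 5-aza-dC.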
DENV2 CPE rescue: DENV2-induced cell death inhibition. hit rate 1.7% among 350,000. CPE inhibition, % at 9.99 µM. DENV2-infected cells, cytopathic effect rescue, plate reader. AID 651640; in the data active = CPE inhibition above about 20%, passing the limit was not always enough; tested in BHK-21 cells;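 also: 0% = median of neutral control wells and 100% = median of positive control wells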
An asterisk follows results filed as active; · = no result shown. Only some compounds are listed: those with a hit (about 2.1% of all), similar ones and a draw of the others.

SMILES	C2C12 statin	Cneo AK release	XiGFP reactiv	DENV2 CPE rescue
Cn1c(=O)c2[nH]c(CCCCc3nc4ccccc4[nH]3)nc2n(C)c1=O	0	·	0	47*
O=C(c1ccc(Cl)cc1)N1CCCC(c2ccccc2)=N1	80*	5	·	·
N/C(=N\OC(=O)Nc1ccccc1)c1ncc([N+](=O)[O-])s1	26	·	0	33*
COc1ccc(S(=O)(=O)CCC(=O)NC2CCCCC2)cc1	87*	0	·	·
CC1(C)COC(c2ccc(F)c([N+](=O)[O-])c2)=N1	·	·	0	34*
CCC(C)[C@H](NC(=O)[C@@H]1Cc2ccccc2CN1)C(=O)NCc1ccc(C)cc1 (stereo partly specified)	3	-1	4	92*
O=C(Nc1cnn(Cc2ccccc2)c1)c1cc2nc(-c3ccco3)cc(C(F)(F)F)n2n1	125*	0	·	·
CCCC(=O)Nc1ccccc1-c1nnc(SC)[nH]c1=O	-11	-1	0	-2
Cc1noc(C)c1S(=O)(=O)Nc1ccc2c(c1)C(=O)N([C@H](C)CO)C[C@H](C)[C@H](CN(C)C(=O)Nc1ccccc1)OCCCC[C@@H](C)O2	·	-9	0	89*
Cc1ccc(S(=O)(=O)Nc2ccc(S(=O)(=O)N3CCOCC3)cc2)cc1[N+](=O)[O-]	-10	1	0	0
C[C@@H]1CN([C@@H](C)CO)S(=O)(=O)c2ccc(Br)cc2O[C@H]1CN(C)CC1CCOCC1	-28	0	-1	-5
O=C(CCN1CCCCC1)NCC[C@@H]1CC[C@H](NC(=O)C2CC2)[C@@H](CO)O1	-4	-2	0	-4
COc1cccc(S(=O)(=O)N2CC[C@@H]3[C@@H](CO)Nc4ccc(C#Cc5ccccc5)cc4[C@@H]32)c1	-17	4	0	-10
C[C@H]1CN([C@@H](C)CO)C(=O)c2cc(NC(=O)Cn3cnnn3)ccc2O[C@H]1CN(C)Cc1ccc(C(=O)Nc2ccccc2N)cc1	17	3	0	43*
O=C(N[C@H]1CC[C@@H](CCNS(=O)(=O)c2ccc(F)cc2)O[C@H]1CO)C1CCCC1	-1	1	0	21*
COc1ccc(NC(=O)N(C)C[C@H]2OCc3ccccc3-c3c(n(C)c4ccccc34)C(=O)N([C@@H](C)CO)C[C@@H]2C)cc1	·	-2	0	5
CO[C@H]1CN(C)C(=O)c2ccc(NC(=O)NC(C)C)cc2OC[C@H](C)N(C)C[C@H]1C	-3	-2	0	5
C=CCNC(=O)C(=O)c1cccn1-c1ccsc1C(=O)OC	-2	-3	·	·
CCOC(=O)C1CCN(C(=O)C2CC(=O)N(c3ccc4c(c3)OCCO4)C2)CC1 (stereo unspecified)	3	-1	0	61*
CCC(c1nc2ccccc2c(=O)n1CCN1CCOCC1)N1C(=O)c2ccccc2C1=O (stereo unspecified)	141*	2	·	·
COc1cccc(NC(=O)N[C@H]2C=C[C@H](CC(=O)NCc3ccccn3)O[C@H]2CO)c1	·	·	0	29*
CCOC(=O)C[C@@H]1OC[C@H](Cc2ccccc2)N1S(=O)(=O)c1ccc(C)cc1	·	·	0	-4
COc1cccc(C#Cc2cnc3c(c2)C(=O)N([C@@H](C)CO)C[C@@H](C)[C@H](CN(C)C(C)=O)O3)c1	13	1	-1	-2
COc1ccc(C(C)=O)cc1Cn1c(C)c(C(=O)NCCC#N)sc1=O	-6	1	0	71*
NC(Cc1ccc(C(F)(F)F)cc1)c1csc(Nc2cc(Oc3ccccc3)ncn2)n1 (stereo unspecified)	-23	-10	0	18
C[C@@H]1CN([C@@H](C)CO)C(=O)c2cc(C#Cc3ccccc3F)cnc2O[C@@H]1CN(C)C(=O)C1CCCCC1	4	7	-1	8
